Source: ChEMBL document CHEMBL4513216, “Probing the Open Global Health Chemical Diversity Library for Multistage-Active Starting Points for Next-Generation Antimalarials” (ACS Infect Dis, 2020)

Assay: Toxicity liver stage against HepG2, at 10uM
Format: cell-based
Design: test concentration 10 uM, cell line HepG2-A16-CD81EGFP
Conditions: human, HepG2-A16-CD81EGFP cells; read-out: INHIBITION
Summary of the method: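 Uninfected HepG2-A16-CD81EGFP cells, 3 × 10^3 per well, 1536-well, plated on prespotted compound at 10 μM final, parasite-free screening media added to match infected plates; puromycin 10 μM positive, DMSO 0.5% negative; run in parallel with 48 h PbLuc assay at 37 °C, 5% CO2; viability by CellTiter-Glo luminescence, normalized to controls.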

Compound: O=C(c1ccc(C(F)(F)F)cc1)C1CCCN(C(=O)Cn2cnnn2)C1 (stereo unspecified)
- cytotoxicity at 10 µM: -5.34%

Compound: O=C(CCNc1ncccn1)Nc1ccc(Cn2cncn2)cc1
- cytotoxicity at 10 µM: 2.5%

Compound: COc1ccc(OC)c(NC(=O)N2CCCC2c2ccco2)c1 (stereo unspecified)
- cytotoxicity at 10 µM: -6.57%

Compound: CS(=O)(=O)N1CCc2ccc(C(=O)N3CCn4ncnc4C3)cc21
- cytotoxicity at 10 µM: -7.79%

Compound: CC1(C(=O)NC2CCCC2)CCCN(c2cnccn2)C1 (stereo unspecified)
- cytotoxicity at 10 µM: -5.81%

Compound: Cc1cc2n(n1)[C@@H](C(F)(F)F)C[C@@H](C1CCN(C(=O)C3CC3)CC1)N2
- cytotoxicity at 10 µM: -41%

Compound: CCn1ccc(C(=O)N2CCCC2(C)c2nc(C)cc(N(C)C)n2)n1 (stereo unspecified)
- cytotoxicity at 10 µM: -7.56%

Compound: O=c1[nH]c(N2CCOCC2)nc2c1CN(Cc1cccnc1)CC2
- cytotoxicity at 10 µM: 12.3%

Compound: Cc1cc(C2CCN(C(=O)c3cnn(C)c3)CC2)ccn1
- cytotoxicity at 10 µM: -17.8%

Compound: CN1CCCC(c2cccc(CCC(N)=O)n2)C1 (stereo unspecified)
- cytotoxicity at 10 µM: 2.9%

Compound: CN1CCCC[C@@H]2[C@H]1[C@@H](c1ccccc1)CCN2C(=O)c1ccncc1
- cytotoxicity at 10 µM: -13%

Compound: O=C(NCCNC(=O)C1CCN(CC(F)(F)F)CC1)c1ccoc1
- cytotoxicity at 10 µM: 5.09%

Compound: COc1ccc(CNCCc2cccc(C(N)=O)c2)cc1O
- cytotoxicity at 10 µM: 8.42%

Compound: COCCN1CCN(CC(=O)NC2(C#N)CCCC2)CC1C (stereo unspecified)
- cytotoxicity at 10 µM: 10.7%

Compound: CC(C)OCCC(=O)NCC(O)c1c(F)cccc1F (stereo unspecified)
- cytotoxicity at 10 µM: -6.51%

Compound: CC(C)n1cnnc1CNC(=O)c1cnc2ccccc2n1
- cytotoxicity at 10 µM: 7.01%

Compound: COC(=O)c1ccc(N(C(=O)c2cccnc2C)C(C)C)c(C)c1
- cytotoxicity at 10 µM: -8.58%

Compound: CC(C)c1cc(C(=O)N2CCOCC2CC(=O)c2ccco2)nn1C (stereo unspecified)
- cytotoxicity at 10 µM: 5.52%

Compound: CCc1ncc2c(n1)CN(CCCOc1ccc(C#N)cc1)CC2
- cytotoxicity at 10 µM: 16.4%

Compound: CC(c1nc(C2CC2)no1)N(C)Cc1ccc(C#N)cc1 (stereo unspecified)
- cytotoxicity at 10 µM: 4.15%

Compound: COc1ccccc1CCNC(=O)CNC1CCc2nc(C)nn2C1 (stereo unspecified)
- cytotoxicity at 10 µM: -12.3%

Compound: CC(C)c1cccc(-n2cc(O)c(C(N)=O)n2)c1
- cytotoxicity at 10 µM: -5.93%

Compound: NC(=O)c1ccc(CNC2CCCSC2)cc1 (stereo unspecified)
- cytotoxicity at 10 µM: -9.44%

Compound: CC(C(=O)N1CCc2sccc2C1)N1CCC(S(N)(=O)=O)CC1 (stereo unspecified)
- cytotoxicity at 10 µM: 9.26%

Compound: CCc1ccc(C(=O)NCc2ccnc(C)n2)cc1
- cytotoxicity at 10 µM: -4.91%

Compound: CC(C)C(O)CNC(=O)Nc1cnn(C(C)C)c1 (stereo unspecified)
- cytotoxicity at 10 µM: 3.57%

Compound: COc1cccc(CC(=O)N2CCc3ncnc(NC(C)C)c3CC2)c1
- cytotoxicity at 10 µM: 6.56%

Compound: COCCCN1CC2(CCCN(c3ncnc4[nH]cnc34)C2)CCC1=O (stereo unspecified)
- cytotoxicity at 10 µM: -2.95%

Compound: COCCN(Cc1nccs1)C(=O)c1cc(-c2ccc(C)s2)n[nH]1
- cytotoxicity at 10 µM: -8.84%

Compound: CCC(CO)NC(=O)c1cc(COc2ccc(OC)cc2Cl)[nH]n1 (stereo unspecified)
- cytotoxicity at 10 µM: 2.2%

Compound: O=C(c1ccc(-c2cc[nH]n2)cc1)N1CC[C@H](CO)[C@H](O)C1
- cytotoxicity at 10 µM: 4.52%

Compound: CCn1ncnc1CN(C/C=C/c1ccccc1)CCOC
- cytotoxicity at 10 µM: 4.3%

Compound: COCC(=O)N1CCCC(COc2ccccc2C)C1 (stereo unspecified)
- cytotoxicity at 10 µM: 2.06%

Compound: CN(Cc1ccccc1)C1(C(=O)NC(CO)CO)Cc2ccccc2C1
- cytotoxicity at 10 µM: 2.59%

Compound: COc1cccc(CC2CN(C3CC(C)(C)NC(C)(C)C3)CCO2)c1 (stereo unspecified)
- cytotoxicity at 10 µM: -91.7%

Compound: CCC(NC(=O)COC)c1ccccc1OCC(=O)N1CCCC1 (stereo unspecified)
- cytotoxicity at 10 µM: -6.39%

Compound: CCN(Cc1ccc2c(c1)OCCO2)C(=O)c1ccc(C)[nH]c1=O
- cytotoxicity at 10 µM: -4.6%

Compound: Cc1cc(C)n(CC2CCCN2C(=O)CCCc2ccccn2)n1 (stereo unspecified)
- cytotoxicity at 10 µM: -0.395%

Compound: O=C(Cc1ccc2c(c1)CCO2)N1CCN(c2cnccn2)CC1
- cytotoxicity at 10 µM: -11.3%

Compound: CNC(=O)[C@@H]1CN(C(=O)CCOC)C[C@H]1c1ccnc(N2CCCC2)n1
- cytotoxicity at 10 µM: -3.43%

Compound: CCC(C)(N)c1nc(C(C)C)cc(=O)[nH]1 (stereo unspecified)
- cytotoxicity at 10 µM: 14%

Compound: CC(C)(N)c1nc(C(F)F)cc(=O)[nH]1
- cytotoxicity at 10 µM: 11.9%

Compound: CC(C)(CN)NS(=O)(=O)c1c(F)cccc1F
- cytotoxicity at 10 µM: -8.89%

Compound: CCc1c(C)[nH]c(C2(N)CCCCC2)nc1=O
- cytotoxicity at 10 µM: -3.47%

Compound: Cc1nn(C)cc1CN1C[C@H]2CC[C@@H](C1)N(Cc1c(C)noc1C)C2=O
- cytotoxicity at 10 µM: 5.9%

Compound: COC(=O)Cn1c(=O)[nH]c2cn(-c3ccccc3)c(=O)n21
- cytotoxicity at 10 µM: 21.6%
